High-throughput results (PubChem)
Apaf1 activ: activators of human Apaf-1 apoptosome, primary screen, biochemical, DEVD-Rh110 fluorescence, uHTS. AID 489031, 2010. activity change, negative = activation, % at 20 µM. 0.31% of 330,000 active. Apoptotic protease-activating factor 1 (Homo sapiens), O14727. Apaf-1 apoptosome caspase-3 activation; active compounds read low;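 active = activity change at or below -40% at 20 µM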
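Assay system – biochemical Apaf-1 apoptosome reconstitution · Medium – 20 mM HEPES buffer, pH 7.5, containing CHAPS and BSA · Incubation – 30 min preincubation, 50 min reaction, room temperature · Measured by – Caspase-3-released Rh110 fluorescence, 540 nm emission, 480 nm excitation · Read-out – Caspase-3 cleavage activity downstream of Apaf-1 activation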
Rh110 act interf: Rh110 fluorescence interference by putative Apaf-1 activators, confirmation, artefact control for Apaf-1 activator project, biochemical, 20 µM | shares compounds with Apaf1 activ | quenched caspase reaction, Ex480/Em540 | fluorescence interference (activity change), % at 20 µM, hits read low | 980 tested, under 10 active;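 active = mean activity change at or below -40% when tested at 20 µM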
Apaf-1 act conf2: Apaf-1 activators, single-dose retest, confirmation, biochemical, fluorescence, DEVD-Rh110, 20 µM; reconstituted apoptosome caspase-3 activity; active compounds read low; shares compounds with Apaf1 activ; activity change, negative = activation, % at 20 µM; 5% of 980 active;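 active = mean activity change at or below -40%, meaning activation of 40% or more, at 20 µM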
Apaf1 act interf: fluorescence interference of Apaf-1 activator hits, dose response, artefact control for Apaf-1 activator project. shares compounds with Apaf1 activ. fluorescence interference counterscreen, Apaf-1 activator assay. EC50, µM. 55 tested, under 10 active. AID 588592, 2011; call rule not given here
Starred values were filed as active, the others as inactive; . = not tested or not shown. These entries were drawn from the full list.

SMILES	Apaf1 activ	Rh110 act interf	Apaf-1 act conf2	others
CCOc1ccc(CCNC(=O)c2ccc3c(=O)[nH]c4c(C(=O)NC(C)C)sc(=S)n4c3c2)cc1	-515.0*	-8.3	16.0
Cc1cc(C(=O)Nc2ccccc2N2CCCCC2)no1	-512.0*	8.2	16.8
O=c1[nH]c(C(F)(F)F)nc2ccccc12	-111.9*	0.1	12.5
O=C1C(Cl)=C(NCCCO)C(=O)c2ccccc21	44.7	.	.
CCOc1ccc(NC(=S)Nc2cccc3ccccc23)cc1	66.0	.	.
CCN(CC)C(=O)Cn1cc(S(=O)(=O)CC(=O)N2CCOCC2)c2ccccc21	-55.6*	12.3	12.3
O=C(CCCC(=O)OCC(Cl)=C(Cl)Cl)Nc1ccccc1F	-61.3*	-1.7	3.9
NS(=O)(=O)c1ccc(Cc2ncc(C(F)(F)F)cc2Cl)s1	-40.0*	0.9	7.5
CCN(CC)c1ccc(NC(=O)CCS(=O)(=O)c2ccc(Br)cc2)c(C)c1	-136.4*	.	.
CNC(=S)NNC(=O)c1sccc1OCc1cccc(C(F)(F)F)c1	-189.5*	12.0	6.9
Cc1cccc(OCCCC(=O)NNC(=O)CCN2CCN(c3ccccc3)CC2)c1	-629.8*	-2.5	12.0
CC(C)[N+]1(C)[C@@H]2CC[C@H]1CC(OC(=O)C(CO)c1ccccc1)C2 (stereo partly drawn)	-5.4	.	.
Nc1ccc2nc3c(c(Cl)c2c1)CCCC3	63.5	.	.
COCCOc1cc(NCc2ccccc2)c2ncn(C(C)C)c2c1	68.1	.	.
CCc1ccccc1NC(=O)COC(=O)c1cccs1	-103.7*	11.6	8.9
C=CCc1cccc(/C=N/NC(=O)CNc2cccc3ccccc23)c1O	96.4	.	.
C#CCOCCOCCOCCNc1nc(N2CCN(C(=O)CCCCCCCCCCNC(=O)[C@H](CO)n3cc(CCCSC)nn3)CC2)nc(N2CCN(C(=O)CCCCCCCCCCNC(=O)[C@H](CCCCN)n3cc(CCO)nn3)CC2)n1	73.7	.	.
COC(=O)CCC(=O)OC1(C)C(=O)C=C2C=C(C3CC3)N(CCN3CCOCC3)C=C2C1=O (stereo not drawn)	46.2	.	.
COC(=O)/C(=C/Nc1ccc(O)cc1)[N+](=O)[O-]	91.2	.	.
O=C(O)c1cccc(-c2ccc(/C=c3/sc4nc5ccccc5n4c3=O)o2)c1	-195.1*	5.5	41.2	Apaf1 act interf=>100
COc1ccc(/C=N/Nc2cc(C)nc3ccc(OC)cc23)c(OC)c1	42.7	.	.
COc1ccc(C(=O)Nc2ccc(C(=O)c3ccccc3)cc2)cc1	-385.4*	-2.3	2.2
CC1=CC(=C(C#N)c2nc3ccccc3s2)C=C(C)N1c1ccc(F)cc1	44.6	.	.
Cc1ccc(-n2ccnc2SCC(=O)O)c(C)c1	-478.4*	-2.6	12.9
COC(=O)c1ccc(-c2ncc(-c3cccc4ccccc34)o2)cc1	41.8	.	.
SMILES	Apaf1 activ	Rh110 act interf	Apaf-1 act conf2	others
CCCC(=Nc1ccc(N)cc1)C1=C(O)C(C(=O)OC)C(C)(C)CC1=O (stereo not drawn)	67.0	.	.
CN(C)CCC(c1ccc(Cl)cc1)c1ccccn1 (stereo not drawn)	-9.1	.	.
c1ccc([C@H]2CNCCN2CCc2cccc3ccccc23)cc1	55.0	.	.
COCCN1C=C2C(=O)C(C)(OC(=O)CCC(=O)OC)C(=O)C(Br)=C2C=C1c1ccc(OC)cc1 (stereo not drawn)	77.1	.	.	Apaf1 act interf=>100
O=C(c1ccc(Cl)c(S(=O)(=O)N2CCCCCC2)c1)N1CCCC(C(F)(F)F)C1 (stereo not drawn)	59.6	.	.
CCC[C@@H](CN1CCC[C@H]1CN1C(N)=NC[C@@H]1Cc1ccccc1)N1C[C@@H]([C@H](C)CC)N(CCc2ccc(Cl)c(Cl)c2)C1=N	67.4	.	.
COc1ccc(Nc2ccc(OC)cc2)cc1	79.9	.	.
O=C(Nc1ccc(OC(F)F)c(Cl)c1)[C@@H]1CCCN1C(=O)c1cccs1	92.3	.	.
C=C(C)C(=O)Nc1cccc(C2=NOC3(C2)C[C@@H](C(N)=O)N(C(=O)/C=C/C=C/C)C3)c1 (stereo partly drawn)	-326.2*	-2.5	-129.2*	Apaf1 act interf=>100
COc1ccc(C2C(C(=O)c3ccco3)=C(O)C(=O)N2CCCn2ccnc2)c(OC)c1 (stereo not drawn)	57.2	.	.
Cc1cc(NC(=O)CCCn2nc([N+](=O)[O-])c(Br)c2C)no1	40.5	.	.
COCc1ccc(CN2CCC(C(=O)Nc3cccc(-c4cccc(Cl)c4)c3)CC2)o1	49.3	.	.
CN(CC(=O)Nc1ccc(Cl)cc1)C(=O)c1sccc1-c1ccccc1	45.9	.	.
CCN(CC)C(=O)[C@H]1C[C@H](CC(=O)NCc2cccc(C(F)(F)F)c2)C(=O)N2CCc3c([nH]c4ccc(Cl)cc34)[C@]12C	46.4	.	.
CC(=O)Nc1ccc(S(=O)(=O)NC2=C(N3CCN(C)CC3)C(=O)c3ccccc3C2=O)cc1	60.3	.	.
